Measurements published in ChEMBL document CHEMBL1122323 (J Med Chem, 1983).
Activity calls are given as the source filed them. No cut-off for these calls is given here.

Assays:
[1] = species: Rattus norvegicus; test: Inhibition of conditioned avoidance response (CAR) in fasted male Sprague-Dawley rats.; format: functional
Method in brief: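 Rats trained to climb or hurdle a barrier in a shuttle box within 30 s. Training was 11 trials at 3-min intervals on day 1, then one foot-shock reinforcement and two trials daily for 9 days. On day 10, groups of 5-10 rats were given drug or vehicle by oral gavage and tested.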

[2] = target: T1, Adrenergic receptor alpha-1 (Rattus norvegicus, UniProt P15823+P23944+P43140); test: Inhibition of [3H]WB-4101 binding to alpha-1-adrenergic receptor from rat cerebral cortex membranes; format: cell membranes, Membrane
T1 sequence (P15823 whole entry): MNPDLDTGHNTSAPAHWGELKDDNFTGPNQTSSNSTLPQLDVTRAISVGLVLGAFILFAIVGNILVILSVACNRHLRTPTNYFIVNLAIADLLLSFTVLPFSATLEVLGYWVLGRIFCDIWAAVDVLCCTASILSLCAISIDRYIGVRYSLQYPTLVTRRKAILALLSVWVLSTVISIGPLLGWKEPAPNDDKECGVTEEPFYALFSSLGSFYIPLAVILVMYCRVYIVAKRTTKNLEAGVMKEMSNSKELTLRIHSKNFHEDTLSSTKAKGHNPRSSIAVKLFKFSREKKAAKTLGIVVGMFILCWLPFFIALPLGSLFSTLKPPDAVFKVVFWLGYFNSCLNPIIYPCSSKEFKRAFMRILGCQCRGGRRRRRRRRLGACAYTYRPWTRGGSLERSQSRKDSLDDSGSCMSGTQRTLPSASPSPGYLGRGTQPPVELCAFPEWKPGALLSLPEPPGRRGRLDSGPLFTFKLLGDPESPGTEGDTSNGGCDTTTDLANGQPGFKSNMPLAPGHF
T1 sequence (P23944 whole entry): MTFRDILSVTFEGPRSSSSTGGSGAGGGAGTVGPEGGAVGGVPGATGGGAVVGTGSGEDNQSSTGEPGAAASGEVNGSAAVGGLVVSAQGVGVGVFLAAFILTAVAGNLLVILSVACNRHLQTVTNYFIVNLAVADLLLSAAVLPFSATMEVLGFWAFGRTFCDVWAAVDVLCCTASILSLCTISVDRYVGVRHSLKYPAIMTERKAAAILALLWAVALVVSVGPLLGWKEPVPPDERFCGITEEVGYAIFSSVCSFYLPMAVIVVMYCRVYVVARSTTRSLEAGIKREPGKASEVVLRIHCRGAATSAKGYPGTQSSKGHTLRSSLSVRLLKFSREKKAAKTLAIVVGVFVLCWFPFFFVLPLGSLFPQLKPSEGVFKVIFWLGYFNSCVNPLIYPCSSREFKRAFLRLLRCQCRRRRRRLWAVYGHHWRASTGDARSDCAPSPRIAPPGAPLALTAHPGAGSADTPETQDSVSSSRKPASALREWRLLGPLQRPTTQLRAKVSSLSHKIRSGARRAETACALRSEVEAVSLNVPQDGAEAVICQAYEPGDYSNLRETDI
T1 sequence (P43140 whole entry): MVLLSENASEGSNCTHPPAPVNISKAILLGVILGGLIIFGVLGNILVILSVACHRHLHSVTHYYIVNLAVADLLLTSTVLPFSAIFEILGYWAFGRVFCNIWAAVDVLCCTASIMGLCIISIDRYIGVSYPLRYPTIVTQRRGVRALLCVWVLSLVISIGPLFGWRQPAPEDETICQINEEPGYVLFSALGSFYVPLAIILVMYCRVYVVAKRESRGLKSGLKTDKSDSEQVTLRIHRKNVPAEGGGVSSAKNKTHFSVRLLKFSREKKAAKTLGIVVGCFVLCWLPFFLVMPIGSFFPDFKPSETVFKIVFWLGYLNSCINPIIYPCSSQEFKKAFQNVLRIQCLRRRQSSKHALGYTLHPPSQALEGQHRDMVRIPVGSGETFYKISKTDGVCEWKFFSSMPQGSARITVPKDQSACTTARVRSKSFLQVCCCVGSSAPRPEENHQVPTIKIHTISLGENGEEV

[3] = species: Rattus norvegicus; test: Inhibition of apomorphine induced stereotypy in nonfasted male Sprague-Dawley rats; format: functional
Method in brief: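 Groups of 10 nonfasted male Sprague–Dawley rats got test drug by oral gavage. At the previously determined time of peak effect they were challenged with apomorphine 0.5 mg/kg sc and watched for 30 min in individual cages for sniffing, licking, rearing and biting. Inhibition meant all of these were blocked for the full 30 min. ED50 was taken by Berkson's method.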

[4] = species: Rattus norvegicus; test: Induction of catalepsy in nonfasted, male Sprague-Dawley rats (dose that produced catalepsy in 50% of the animals); value may range from 69.6 to 172.9; format: functional
[5] = species: Rattus norvegicus; test: Induction of catalepsy in nonfasted, male Sprague-Dawley rats (dose that produced catalepsy in 50% of the animals); value may range from 77.0 to 151.3; format: functional
[6] = species: Rattus norvegicus; test: Induction of catalepsy in nonfasted, male Sprague-Dawley rats (dose that produced catalepsy in 50% of the animals); value may range from 58.7 to 141.5; format: functional
[7] = species: Rattus norvegicus; test: Induction of catalepsy in nonfasted, male Sprague-Dawley rats (dose that produced catalepsy in 50% of the animals); value may range from 27.5 to 74.3; format: functional
[8] = species: Rattus norvegicus; test: Inhibition of apomorphine induced stereotypy in nonfasted male Sprague-Dawley rats; inactive; format: functional, organism-based

IC50 [2] [nM] | Compound | ED50 [1] [mg/kg] | also measured
480 | COc1ccccc1N1CCN(CCN2C(=O)CCC(C)(C)C2=O)CC1 | 55.3 | 
13 | COc1ccccc1N1CCN(CCCCN2C(=O)CC3(CCCC3)CC2=O)CC1 | 20.5 | 
360 | N#Cc1cccnc1N1CCN(CCCCN2C(=O)CC3(CCCC3)CC2=O)CC1 | 45 | ED50 [3]: 36.6 mg/kg
 | O=C1CC2(CCCC2)CC(=O)N1CCN1CCN(c2cccc(Cl)c2)CC1 | > 100 | 
 | O=C1C2C3C=CC(CC3)C2C(=O)N1CCCCN1CCN(c2ncccn2)CC1 (centres undefined) | > 100 | 
 | O=C1CC2(CCCC2)CC(=O)N1CCCCN1CCN(c2ccccc2Cl)CC1 | 77.8 | ED50 [4]: 109 mg/kg
895 | COc1ccccc1N1CCN(CCN2C(=O)CC(C)(C)CC2=O)CC1 | 91.2 | 
 | O=C1CC2(CCCC2)CC(=O)N1CCCCN1CCN(c2ncccn2)CC1 [BUSPIRONE] |  | ED50 [3]: 28 mg/kg
23 | O=C1CC2(CCCC2)CC(=O)N1CCCCN1CCN(c2cccc(Cl)c2)CC1 | 27.6 | 
680 | CC12CC1(C)C(=O)N(CCCCN1CCN(c3ncccn3)CC1)C2=O (centres undefined) | 91.6 | 
 | COc1ccccc1N1CCN(CCN2C(=O)CC3(CCCC3)CC2=O)CC1 [BMY-7378] | 52.1 | 
 | N#Cc1cccnc1N1CCN(CCN2C(=O)CC3(CCCC3)CC2=O)CC1 | > 100 | 
 | O=C1CC2(CCCC2)CC(=O)N1CCCN1CCN(c2ncccn2)CC1 | > 100 | 
 | COc1ccccc1N1CCN(CCN2C(=O)C(C)CC(C)C2=O)CC1 (centres undefined) | > 100 | 
 | O=C1CC2(CCCC2)CC(=O)N1CCCCN1CCN(c2ccccc2)CC1 | 30.7 | ED50 [5]: 108 mg/kg
44 | Cc1ccccc1N1CCN(CCCCN2C(=O)CC3(CCCC3)CC2=O)CC1 | ~100 | 
820 | O=C1CCC2(CCCC2)CC(=O)N1CCCCN1CCN(c2ncccn2)CC1 | > 50 | 
> 1000 | COc1ccccc1N1CCN(CCN2C(=O)CC3(CCCCCCC3)C2=O)CC1 | 69.9 | 

IC50 [2] [nM] | Compound | ED50 [1] [mg/kg] | also measured
 | O=C1CC2(CCCC2)CC(=O)N1CCCCN1CCN(c2ccccc2F)CC1 | 37.1 | ED50 [6]: 91.1 mg/kg
150 | O=C1CC2(CCCC2)CC(=O)N1CCCN1CCN(c2cccc(Cl)c2)CC1 | 28.2 | 
275 | O=C1CC2(CCCC2)CC(=O)N1CCCCN1CCN(c2ccccn2)CC1 | 34 | 
 | O=C1CC2(CCCC2)CC(=O)N1CCN1CCN(c2ccccc2)CC1 | > 100 | 
> 1000 | O=C1CC2(CCCCC2)C(=O)N1CCCCN1CCN(c2ncccn2)CC1 | 58.4 | 
65 | COc1cccnc1N1CCN(CCCCN2C(=O)CC3(CCCC3)CC2=O)CC1 | 55.2 | 
> 1000 | O=C1CC2(CCCCCC2)C(=O)N1CCCCN1CCN(c2ncccn2)CC1 | 51.5 | 
 | CSc1ccc2c(c1)N(CCC1CCCCN1C)c1ccccc1S2 (centres undefined) [THIORIDAZINE] | 126 | ED50 [7]: 45.2 mg/kg
110 | O=C1CC2(CCCC2)CC(=O)N1CCCCN1CCN(c2ccccc2[N+](=O)[O-])CC1 | 48.8 | 
 | O=C1CC2(CCCC2)CC(=O)N1CCCCCN1CCN(c2ncccn2)CC1 | > 100 | 
240 | COc1ccccc1N1CCN(CCN2C(=O)CC3(CCCCC3)C2=O)CC1 | 50 | 
> 1000 | Cc1ccnc(N2CCN(CCCCN3C(=O)CC4(CCCC4)CC3=O)CC2)n1 | 52.4 | 
 | CN1CCN(C2=Nc3cc(Cl)ccc3Nc3ccccc32)CC1 [CLOZAPINE] | 24.1 | 
 | CC1(C)CC(=O)N(CCCCN2CCN(c3ncccn3)CC2)C(=O)C1 [GEPIRONE] | 52.5 | NA [8]: inactive
 | O=C(CCCN1CCC(O)(c2ccc(Cl)cc2)CC1)c1ccc(F)cc1 [HALOPERIDOL] | 2.8 | 
 | N#Cc1cccnc1N1CCN(CCCN2C(=O)CC3(CCCC3)CC2=O)CC1 | > 100 | 
19 | COc1ccccc1N1CCN(CCCN2C(=O)CC3(CCCC3)CC2=O)CC1 | 24.1 | 
